{"data": "Published values from different studies", "read-out": "cell growth or viability", "note": "Each line is one published result; the experiments were not run side by side. pIC50: −log10 of the molar value."}
{"SMILES": "CCCCc1cccc(-c2cnc3c(n2)CCCC3)c1", "cell line": "MCF-10A", "time": "48 h", "endpoint": "pIC50", "result": "< 4.30"}
{"SMILES": "Cc1cn([C@H]2C[C@H](N=[N+]=[N-])[C@@H](CO)O2)c(=O)[nH]c1=O", "cell line": "VCaP", "method": "CCK-8", "time": "72 h", "endpoint": "pIC50", "result": "< 4.52"}
{"SMILES": "O=C(C=C[c-]1cccc1)c1sccc1Br.[Fe+2].c1cc[cH-]c1", "cell line": "4T1", "method": "MTT", "time": "72 h", "endpoint": "pIC50", "result": 4.48}
{"SMILES": "CNC(=O)c1ccc(N2C(=S)N(c3cnc(C#N)c(C(F)(F)F)c3)C(=O)C23CCC3)cc1F", "cell line": "VCaP", "method": "ATP luminescence", "time": "6 days", "endpoint": "pIC50", "result": 6.41}
{"SMILES": "O=C(O)c1cc(/N=N/c2ccc(S(=O)(=O)Nc3ccccn3)cc2)ccc1O", "cell line": "VCaP", "method": "CCK-8", "time": "72 h", "endpoint": "pIC50", "result": "< 4.52"}
{"SMILES": "COc1cc(OC)c(/C=C/S(=O)(=O)Nc2ccc(OC)c(N)c2)c(OC)c1", "cell line": "N417", "method": "trypan blue", "time": "96 h", "endpoint": "pIC50", "result": 8.40}
{"SMILES": "CN(C)CC[C@@H](c1ccc(Cl)cc1)c1ccccn1", "cell line": "CAL-27", "time": "72 h", "endpoint": "pIC50", "result": "< 4.70"}
{"SMILES": "O=C(c1cc(Cl)c(Cl)[nH]1)c1c(O)ccc(Cc2ccc(O)c(C(=O)c3cc(Cl)c(Cl)[nH]3)c2O)c1O", "cell line": "MDCK", "method": "MTT", "time": "72 h", "endpoint": "IC50", "result": "25 µg/mL"}
{"SMILES": "O=C(NC(=S)NCc1ccc(CNC(=S)NC(=O)c2ccc3ccccc3c2)cc1)c1ccc2ccccc2c1", "cell line": "MCF-10A", "time": "48 h", "endpoint": "pIC50", "result": 4.04}
{"SMILES": "COc1cc(-c2ncn(/C=C\\C(=O)OC(C)C)n2)cc(C(F)(F)F)c1", "cell line": "F-36P", "time": "72 h", "endpoint": "pIC50", "result": 7.20}
{"SMILES": "CCN1CCN(Cc2ccc(Nc3ncc(F)c(-c4cc(F)c5nc(C)n(C(C)C)c5c4)n3)nc2)CC1", "cell line": "4T1", "method": "CCK-8", "endpoint": "pIC50", "result": "< 5.70"}
{"SMILES": "O=C(C=C[c-]1cccc1)c1ccc[nH]1.[Fe+2].c1cc[cH-]c1", "cell line": "4T1", "method": "MTT", "time": "72 h", "endpoint": "pIC50", "result": 4.12}
{"SMILES": "N#Cc1ccc(COC[C@H]2O[C@@H](n3c(NCc4ccc(Cl)c(Cl)c4)nc4c(N)ncnc43)[C@H](O)[C@@H]2O)cc1", "cell line": "CAL-27", "time": "72 h", "endpoint": "pIC50", "result": "< 4.70"}
{"SMILES": "O=C1CCCCC1C1C2C=CC=CC1/C(=C/c1ccccc1)C2 (stereo not shown)", "cell line": "K562", "method": "flow cytometry", "endpoint": "pIC50", "result": 7.23}
{"SMILES": "COc1ccc(-c2cnc3c(n2)CCCC3)cc1Cl", "cell line": "MCF-10A", "time": "48 h", "endpoint": "pIC50", "result": 4.45}
{"SMILES": "CC(C)C[C@H](NC(=O)[C@H](Cc1ccccc1)NC(=O)c1cnccn1)B(O)O", "cell line": "SCLC-21H", "method": "ATP luminescence", "endpoint": "pIC50", "result": 7.96}
{"SMILES": "COc1ccc2c(c1OC)C(=O)O[C@@H]2[C@H]1c2c(cc3c(c2OC)OCO3)CCN1C", "cell line": "CAL-27", "time": "72 h", "endpoint": "pIC50", "result": 4.77}
{"SMILES": "CC(C)c1cccc(C(C)C)c1N1CCN(c2c(C(C)C)cccc2C(C)C)C1=[Se]", "cell line": "HCT-15", "method": "MTT", "time": "72 h", "endpoint": "pIC50", "result": 4.80}
{"SMILES": "COc1cc2nc(N3CCN(C(=O)c4ccco4)[C@H]4CCCC[C@H]43)nc(N)c2cc1OC (racemic)", "cell line": "CAL-27", "time": "72 h", "endpoint": "pIC50", "result": 4.88}
{"SMILES": "COc1cccc2c1C(=O)c1c(O)c3c(c(O)c1C2=O)C[C@@](O)(C(=O)CO)C[C@@H]3O[C@H]1C[C@H](N)[C@H](O)[C@H](C)O1", "cell line": "MCF-10A", "time": "48 h", "endpoint": "pIC50", "result": 5.92}
{"SMILES": "O=C1Nc2ccc(Cl)cc2[C@@](C#CC2CC2)(C(F)(F)F)O1", "cell line": "CAL-27", "time": "72 h", "endpoint": "pIC50", "result": "< 4.70"}
{"SMILES": "c1ccc(-c2cccc(-c3cnc4c(n3)CCCC4)c2)cc1", "cell line": "MCF-10A", "time": "48 h", "endpoint": "pIC50", "result": "< 4.30"}
{"SMILES": "CC1(C)S[C@@H]2[C@H](NC(=O)[C@H](N)c3ccc(O)cc3)C(=O)N2[C@H]1C(=O)O", "cell line": "VCaP", "method": "CCK-8", "time": "72 h", "endpoint": "pIC50", "result": "< 4.52"}
{"SMILES": "COc1cc(Nc2nccc(-c3cnn4nc(OC)ccc34)n2)cc(C(F)(F)F)c1", "cell line": "OVK18", "method": "ATP luminescence", "endpoint": "pIC50", "result": 6.39}
{"SMILES": "CCN(CC)CCOC(=O)C1(c2ccc([N+](=O)[O-])cc2)CCCC1", "cell line": "CAL-27", "time": "72 h", "endpoint": "pIC50", "result": "< 4.70"}
{"SMILES": "CN(C)c1ccc2cc(C(=O)N[C@@H](CCCNC(=N)CCl)C(=O)NCc3ccccc3)ccc2c1", "cell line": "4T1", "time": "48 h", "endpoint": "pIC50", "result": 4.92}
{"SMILES": "Clc1ccc(N2CCN(Cc3c[nH]c4ncccc34)CC2)cc1", "cell line": "CAL-27", "time": "72 h", "endpoint": "pIC50", "result": "< 4.70"}
{"SMILES": "CCCCOc1ccc(-c2cnc3c(n2)CCCC3)cc1", "cell line": "MCF-10A", "time": "48 h", "endpoint": "pIC50", "result": "4.30 to 4.60"}
{"SMILES": "Cc1ccc(C(=O)Nc2ccc(Oc3cc4cnn(C)c4cc3-c3cn[nH]c3)c(F)c2)c(=O)n1-c1ccc(F)cc1", "cell line": "NCI-H1993", "method": "ATP luminescence", "endpoint": "pIC50", "result": 7.12}
{"SMILES": "CCOc1cccc(-c2cnc3c(n2)CCCC3)c1", "cell line": "MCF-10A", "time": "48 h", "endpoint": "pIC50", "result": 4.51}
{"SMILES": "COc1ccc(CCN(C)CCc2ccc(OC)c(OC)c2)cc1OC", "cell line": "CAL-27", "time": "72 h", "endpoint": "pIC50", "result": "< 4.70"}
